A selection: hits, their analogues and other compounds. The true share with any hit is near 1.4%.
CAL PDZ FP-1: untagged CAL PDZ binding inhibitors, primary screen, biochemical, fluorescence polarization, HTS | inhibition, % at 24.9 µM | AID 602252, 2012 | purified CAL PDZ, TMR-peptide fluorescence polarization, 1 h | 300,000 compounds, 0.92% hits;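 active means mean inhibition of at least 30% with at least half of replicates also reaching 30%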;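 further: 0% = DMSO neutral control and 100% = excess unlabeled competitor peptide PRC23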
CAL PDZ FP-2: CAL PDZ peptide-binding inhibitors, primary screen, biochemical, fluorescence polarization, Cer-tagged CAL PDZ, HTS | 330,000 compounds, 0.02% hits | purified CAL PDZ, TMR-peptide fluorescence polarization, 1 h | AID 504414, 2011 | inhibition, % at 20 µM;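 active means highest replicate inhibition of at least 40%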;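 further: plate controls were DMSO neutral control wells for no effect and unlabeled competitor peptide control wells for full effect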
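Test system: purified CerCALP PDZ construct; Compound dosing: one concentration, 20 µM compound; Also added: TMR-labelled reporter peptide T*-PRC34 bound in PDZ groove; Read-out: inhibition from polarization loss; Controls: unlabelled peptide and DMSO controls; Signal: FP readout, S and P plane fluorescence; Incubation: 1 h at RT.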
DDE Tn6 FP inh: inhibitors of Tn6 peptide binding to fibrin DD(E), primary screen, biochemical, fluorescence polarization, human fibrin, Tn6 probe; Fibrinogen beta chain (Homo sapiens), P02675; Fibrin DD(E) TRITC-Tn6 fluorescence polarization displacement; inhibition, % at 8.3 µM; 370,000 compounds, 0.21% hits; AID 720509, 2013;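 active means inhibition above a per-campaign cutoff: mean of compounds within control limits plus 3 SD, cut at about 15% in these data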;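 further: 0% = median of all compound wells on the plate and 100% = blocking peptide control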
Target sequence (P02675 whole entry, looked up): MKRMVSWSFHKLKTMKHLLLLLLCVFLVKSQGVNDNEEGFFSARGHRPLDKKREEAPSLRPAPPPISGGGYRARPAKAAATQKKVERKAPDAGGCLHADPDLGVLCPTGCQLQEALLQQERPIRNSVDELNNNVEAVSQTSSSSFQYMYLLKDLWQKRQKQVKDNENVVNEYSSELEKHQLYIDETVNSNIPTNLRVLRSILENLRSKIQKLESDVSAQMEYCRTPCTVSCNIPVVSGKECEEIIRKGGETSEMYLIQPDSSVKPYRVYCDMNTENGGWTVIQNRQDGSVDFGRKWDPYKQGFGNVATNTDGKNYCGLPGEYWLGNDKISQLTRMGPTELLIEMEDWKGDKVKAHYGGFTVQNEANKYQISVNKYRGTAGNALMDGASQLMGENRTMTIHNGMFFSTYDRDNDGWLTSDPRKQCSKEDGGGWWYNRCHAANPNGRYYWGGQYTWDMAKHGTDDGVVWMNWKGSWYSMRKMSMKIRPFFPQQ
Tn7 DDE FP: inhibitors of Tn7 peptide binding to fibrin DD(E), primary screen, biochemical, fluorescence polarization, human fibrin, Tn7 probe. inhibition, % at 8.3 µM. FP displacement of FITC-Tn7 peptide from fibrin DD(E); 0% = median of compound wells per plate. AID 720508, 2013. Fibrinogen beta chain (Homo sapiens), P02675. 370,000 compounds, 0.13% hits;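 active means inhibition above the mean of compounds falling within the control limits plus 3 SD of them, cut at about 14% in these data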;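 further: 0% = plate median of compound wells and 100% = 10 µM Aha-Tn7 peptide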
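system = human fibrin DD(E) protein | quantity = DD(E) 2 µM final | medium = Tris/NaCl/CaCl2 buffer, pH 7.8 | also added = labelled Tn7 tracer, 0.1 µM | compound dosing = single point at 8.3 µM | timing = compound with protein 10 min, then 3 h after probe, room temperature | signal = FP measurement | benchmarks = Aha-Tn7 high control | repeats = one replicate per compound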
Arr AP2 block: inhibitors of beta-arrestin/AP2 binding, primary screen, biochemical, GPCR trafficking, flow cytometry; beta-arrestin 1 C-terminal peptide binding to AP2 beta2-adaptin appendage (human); FITC-arrestin peptide / GST-AP2 beads; AP2 beta2 appendage carries R879A mutation; inhibition, % at 10 µM; 340,000 compounds, 0.31% hits;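 active means inhibition above a set limit, near 3 SD of compounds lacking own fluorescence, cut at about 54% in these data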;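 further: plate controls were DMSO wells for no effect and 5 µM unlabelled arrestin peptide for full effect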
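System: GST-AP2 R879A glutathione beads. Medium: PBS with 0.05% Tween 20 and 0.1% BSA. Also added: FITC-arrestin peptide, 50 nM. Incubation: 12 min plus 1 h, RT. Measured by: high-throughput flow cytometry of beads, ex 488, em 535 nm. Evaluation: percent drop in bead-associated FITC signal.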
* = called active by the depositor.

N[C@H](C(=O)N1CCC[C@@H]1C(=O)N1CCC2CCN(S(=O)(=O)c3ccccc3)CC21)c1ccccc1 (stereo not given in full) was read as DDE Tn6 FP inh 2 and Tn7 DDE FP 6.
Screening COc1cc(-c2cc(C(=O)Nc3ccncc3)c3ccccc3n2)cc(OC)c1OC returned CAL PDZ FP-1 -8, CAL PDZ FP-2 -4, DDE Tn6 FP inh -2, Tn7 DDE FP -7 and Arr AP2 block -7.
Screening O=C(NC(c1ccc(Cl)cc1)c1ccccn1)C1CCN(CCOc2ccc(Cl)cc2Cl)CC1 (stereo not given) returned DDE Tn6 FP inh -4 and Tn7 DDE FP 0.
For CCCOc1ccc(C(=O)O)cc1 the results were CAL PDZ FP-1 77*, CAL PDZ FP-2 1, DDE Tn6 FP inh 1, Tn7 DDE FP 5 and Arr AP2 block -3.
For FC(F)(F)c1ccccc1NC(=S)N1CCCC1 the results were CAL PDZ FP-1 50*, CAL PDZ FP-2 -1, DDE Tn6 FP inh 5, Tn7 DDE FP 4 and Arr AP2 block -4.
Screening CCCCN(CC)CCNC(=O)c1cn(CCOC)c(=O)c2c1c1ccccc1n2C returned CAL PDZ FP-1 -2, CAL PDZ FP-2 0, DDE Tn6 FP inh 1, Tn7 DDE FP 1 and Arr AP2 block -11.
For Cc1ccc(OCC(=O)Nc2cc(NC(=O)COc3ccc(C)cc3)cc(C(=O)O)c2)cc1 the results were CAL PDZ FP-1 -6, CAL PDZ FP-2 -1, DDE Tn6 FP inh 2, Tn7 DDE FP 8 and Arr AP2 block 12.
For Cc1ccc2c(c1)N(CC(=O)NCCCN1CCN(C)CC1)C(=O)CO2 the results were CAL PDZ FP-1 64*, CAL PDZ FP-2 0, DDE Tn6 FP inh -5, Tn7 DDE FP -2 and Arr AP2 block 3.
Screening C[C@H]1C2CC(OC(=O)Nc3ccc4c(c3)OCO4)C(C2)[C@H]2CCCCN21 (stereo not given in full) returned DDE Tn6 FP inh 1 and Tn7 DDE FP 0.
`O=C(Nc1cc(Cl)cc(Cl)c1)N1CCCN(Cc2ccccc2)CC1` gave CAL PDZ FP-1 37*, CAL PDZ FP-2 -1, DDE Tn6 FP inh -3, Tn7 DDE FP 1 and Arr AP2 block -3.
For CCCCc1ccc(NC(=O)NCc2ccccn2)cc1 the results were CAL PDZ FP-1 3, CAL PDZ FP-2 1, DDE Tn6 FP inh -1, Tn7 DDE FP -1 and Arr AP2 block -4.
O=C(OCc1csc(-c2ccccc2)n1)C1=NN(c2ccccc2)C(=O)CC1 was read as CAL PDZ FP-1 31*, CAL PDZ FP-2 0, DDE Tn6 FP inh -6, Tn7 DDE FP 6 and Arr AP2 block -7.
`COc1ccccc1CNC(=O)COC(=O)CC1CC2CCC1C2` (stereo not given) gave CAL PDZ FP-1 80*, CAL PDZ FP-2 0, DDE Tn6 FP inh -1, Tn7 DDE FP -1 and Arr AP2 block -5.
CCN(CC)CCN1C(=O)C(=O)/C(=C(/O)c2c(C)[nH]c(C(=O)OC)c2C)C1c1ccccc1 (stereo not given) was read as CAL PDZ FP-1 -8, CAL PDZ FP-2 -3, DDE Tn6 FP inh -5, Tn7 DDE FP 0 and Arr AP2 block 5.
For CSc1cccc(NC(=S)NN(C)C)c1 the results were CAL PDZ FP-1 64*, CAL PDZ FP-2 0, DDE Tn6 FP inh -6, Tn7 DDE FP 1 and Arr AP2 block -12.
COc1ccc(CCNC(=O)CCCn2c(=O)[nH]c3cc(OC)c(OC)cc3c2=O)cc1OC was read as CAL PDZ FP-1 -1, CAL PDZ FP-2 -2, DDE Tn6 FP inh -4, Tn7 DDE FP 4 and Arr AP2 block 17.
Screening O=C(CSc1nc2ccc(N3CCOCC3)cc2c(=O)n1CCc1ccccc1)NCC1CCCO1 (stereo not given) returned CAL PDZ FP-1 68*, CAL PDZ FP-2 -3, DDE Tn6 FP inh 9, Tn7 DDE FP 5 and Arr AP2 block -5.
`CN(C)CCN(C(=O)c1cccs1)c1nc2cc3c(cc2s1)OCCO3` gave CAL PDZ FP-1 41*, CAL PDZ FP-2 0, DDE Tn6 FP inh 5, Tn7 DDE FP 1 and Arr AP2 block -11.
`O=C(Cn1ccc([N+](=O)[O-])n1)NCc1nc2ccccc2[nH]1` gave CAL PDZ FP-1 44*, CAL PDZ FP-2 -1, DDE Tn6 FP inh 0, Tn7 DDE FP -14 and Arr AP2 block -4.
Screening O=C(COc1ccc(F)c(Cl)c1)N[C@H]1CCCN(CC2CC2)C1 returned DDE Tn6 FP inh 11 and Tn7 DDE FP 8.
Screening Cc1nc2c3cc(Cl)ccc3n(CCN3CCOCC3)c2s1 returned CAL PDZ FP-1 47*, CAL PDZ FP-2 0, DDE Tn6 FP inh -2, Tn7 DDE FP -3 and Arr AP2 block 2.
Screening O=C(/C=C/c1ccccc1Cl)N(Cc1ccc(Cl)cc1)C1CCS(=O)(=O)C1 (stereo not given) returned CAL PDZ FP-1 71*, CAL PDZ FP-2 -1, DDE Tn6 FP inh 5, Tn7 DDE FP 8 and Arr AP2 block 1.
`CSc1cc(CS(=O)(=O)c2ccccc2)nc(-c2ccccc2)n1` gave CAL PDZ FP-1 79*, CAL PDZ FP-2 -1, DDE Tn6 FP inh 4, Tn7 DDE FP 0 and Arr AP2 block -5.
CC(=O)OCC(=O)N1N=C(c2ccc3ccccc3c2)CC1c1ccccc1 (stereo not given) was read as CAL PDZ FP-1 3, CAL PDZ FP-2 -2, DDE Tn6 FP inh -1 and Tn7 DDE FP 9.
`COc1cc(OC)cc(C(=O)NC(C(=O)Nc2ccc(N3CCOCC3)cc2)C(C)C)c1` (stereo not given) gave CAL PDZ FP-1 1, CAL PDZ FP-2 -3, DDE Tn6 FP inh 5, Tn7 DDE FP 1 and Arr AP2 block -1.
For O=C(COC(=O)c1cc(=O)c2ccccc2o1)NCc1ccccc1 the results were CAL PDZ FP-1 50*, CAL PDZ FP-2 -1, DDE Tn6 FP inh 3, Tn7 DDE FP 2 and Arr AP2 block -3.
Screening CCCCN(CC)CCCNC(=O)c1cn(C)c(=O)c2c1c1ccccc1n2C returned CAL PDZ FP-1 37*, DDE Tn6 FP inh 8, Tn7 DDE FP -7 and Arr AP2 block -23.
`COc1ccc(-c2nnc(SCC(=O)Nc3ccc(S(=O)(=O)Nc4nccs4)cc3)n2-c2ccc(OC)cc2)cc1` gave DDE Tn6 FP inh 2 and Tn7 DDE FP 0.
`CCOC(=O)CCC(NC(=O)c1ccc(NCN2C(=O)c3ccccc3C2=O)cc1)C(=O)OCC` (stereo not given) gave CAL PDZ FP-1 0, CAL PDZ FP-2 -1, DDE Tn6 FP inh 2, Tn7 DDE FP -2 and Arr AP2 block 9.
For Cc1ccc2[nH]c(=O)c(CN(Cc3cccs3)S(=O)(=O)c3ccc4c(c3)OCCO4)cc2c1 the results were CAL PDZ FP-1 34*, CAL PDZ FP-2 -2, DDE Tn6 FP inh 6, Tn7 DDE FP 1 and Arr AP2 block 2.

Screens deposited in PubChem BioAssay by several laboratories.
